Here are results for 16 molecules from ChEMBL document CHEMBL4342497, “Design, Synthesis, and Conformation-Activity Study of Unnatural Bridged Bicyclic Depsipeptides as Highly Potent Hypoxia Inducible Factor-1 Inhibitors and Antitumor Agents” (J Med Chem, 2020).

What is called IC50 is the concentration needed to halve the response being measured. In general, Tm refers to the temperature at which the thermal transition is half complete.

Active and inactive are the calls of the source. No cut-off for these calls is given here.

Assay [1] is described as follows: Inhibition of HIF1 (unknown origin) expressed in HEK293 cells assessed as reduction in hypoxia-induced HIF1 activation pre-incubated for 1 hrs before hypoxia exposure for 24 hrs by luciferase reporter gene assay. In kind it is cell-based. The note with it: Homo sapiens. An outline of the steps: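 HEK293 cells stably carrying HRE reporter plasmid p2.1, seeded at 8.0×10^4 per well and grown 24 h in normoxia. Medium changed to fresh medium with 0.25% DMSO and a range of compound concentrations for 1 h, then 24 h at 1% O2 or normoxia. Luciferase activity normalised to protein content. IC50 as mean ± SD, n = 3.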
A general note: Reporter assays use an easily measured gene product as a stand-in for the process of interest.

For assay [2], the system named is MCF7. Briefly: Cytotoxicity against human MCF7 cells assessed as reduction in cell viability incubated for 24 hrs by MTT assay. In kind it is functional, cell-based. The note with it: MCF7, 24 h. Summed up:
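MCF-7 cells seeded at 8.0×10^3 per well and treated with compound for 24 h. MTT 0.5 mg/mL added for 4 h at 37 °C after medium exchange, then DMSO lysis and absorbance at 570 nm. IC50 as mean ± SD, n = 3.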
(Tetrazolium dyes change colour on reduction, which living cells bring about.)

A short description of assay [3]: Retardation factor of the compound.
Assay [4] deals with MCF7. Briefly: Inhibition of hypoxia-induced HIF1 protein expression in human MCF7 cells incubated for 16 hrs by Western blot analysis. Type of assay: functional, cell-based. An outline of the steps: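 MCF-7 cells (2.5×10^6 per 100 mm dish) exposed to several compound concentrations for 16 h under 20% or 1% O2. Lysates run on 8% SDS-PAGE and blotted to nitrocellulose. Blocked in 5% milk, probed with anti-HIF-1α (1:1000) and β-actin (1:3000), then HRP secondary. Detected by chemiluminescence.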

Assay [5] concerns MCF7. Briefly: Cytotoxicity against human MCF7 cells assessed as reduction in cell viability incubated for 72 hrs by MTT assay. Type of assay: functional, cell-based. To be noted: MCF7, 72 h. An outline of the steps: (§1)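 Cells seeded overnight at 3.0×10^3 (A549), 5.0×10^3 (HT29) or 4.0×10^3 (MCF-7, MDA-MB-231) per well, then exposed to compound for 72 h. Medium replaced, MTT 0.5 mg/mL added for 4 h at 37 °C, cells lysed in DMSO, absorbance read at 570 nm. IC50 as mean ± SD, n = 3. Final DMSO below 1.0%.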

In assay [6] the test system is MDA-MB-231. Briefly: Cytotoxicity against human MDA-MB-231 cells assessed as reduction in cell viability incubated for 72 hrs by MTT assay. Type of assay: functional, cell-based. The note with it: MDA-MB-231, 72 h. An outline of the steps:
as §1

Assay [7] relates to A549. Briefly: Cytotoxicity against human A549 cells assessed as reduction in cell viability incubated for 72 hrs by MTT assay. Type of assay: functional, cell-based. The note with it: A549, 72 h. An outline of the steps: as §1
The subject of assay [8] is HT-29. Briefly: Cytotoxicity against human HT-29 cells assessed as reduction in cell viability incubated for 72 hrs by MTT assay. Type of assay: functional, cell-based. The note with it: HT-29, 72 h. An outline of the steps:
as §1

A short description of assay [9]: Binding affinity to synthetic d(ACGTAGAACGT) dsDNA assessed as melting temperature at 2.5 uM by SYBR green I dye dependent differential scanning fluorimetry based thermal denaturation method (reference value: 44.2 +/- 1.0 degC). (In general: DSF heats the sample and reads unfolding from a dye or from intrinsic fluorescence.)
Assay [10] is described as follows: Binding affinity to synthetic 5'-FAM-CCCTACGTATATGAAAATATACGTAGGG-BHQ1-3' dsDNA assessed as melting temperature at 2.5 uM by SYBR green I dye dependent differential scanning fluorimetry based thermal denaturation method (reference value: 70.7 +/- 0.0 degC).
Assay [11] concerns MCF7. Briefly: Inhibition of hypoxia-induced HIF1 mRNA expression in human MCF7 cells incubated for 16 hrs by RT-PCR analysis. Type of assay: functional, cell-based.

Take `CC(=O)N[C@@H]1COC(=O)[C@H](C(C)C)N(C)C(=O)[C@@H]2CSSC[C@@H](C(=O)N(C)[C@@H](C(C)C)C(=O)OC[C@@H](NC(C)=O)C(=O)N[C@@H](C)C(=O)N2C)N(C)C(=O)[C@H](C)NC1=O`: the figures for the half-inhibitory concentration (IC50) in assay [1] and in assay [2] were more than 100000 nM and 15500 nM, respectively. In addition, the Rm in assay [3] was -0.3.

Turning to `CC(C)[C@H]1C(=O)OC[C@@H](NC(=O)c2cnc3ccccc3n2)C(=O)N[C@@H](C)C(=O)N(C)[C@H]2CSC(C)(C)SC[C@@H](C(=O)N1C)N(C)C(=O)[C@H](C)NC(=O)[C@H](NC(=O)c1cnc3ccccc3n1)COC(=O)[C@H](C(C)C)N(C)C2=O`, the IC50 in assay [1] worked out at 25.2 nM; in [2], 5900 nM. The Rm in assay [3] was 0.31.

Consider `CC(C)[C@H]1C(=O)OC[C@@H](NC(=O)c2cnc3ccccc3n2)C(=O)N[C@@H](C)C(=O)N(C)[C@H]2C[Se]C[C@@H](C(=O)N1C)N(C)C(=O)[C@H](C)NC(=O)[C@H](NC(=O)c1cnc3ccccc3n1)COC(=O)[C@H](C(C)C)N(C)C2=O`, for which the IC50 in [1] came to 2 nM; in assay [5], 7.1 nM; in [6], 6.8 nM; in assay [7], 14.5 nM; in [8] it was 11.7 nM. In assay [4], the inhibition entry is “Dose-dependent effect”. The Rm in assay [3] stood at 0.2.

As to `CC(C)[C@H]1C(=O)OC[C@@H](NC(=O)c2cnc3ccccc3n2)C(=O)N[C@@H](C)C(=O)N(C)[C@H]2CSC[C@@H](C(=O)N1C)N(C)C(=O)[C@H](C)NC(=O)[C@H](NC(=O)c1cnc3ccccc3n1)COC(=O)[C@H](C(C)C)N(C)C2=O`, the IC50 in assay [1] was found to be 2.4 nM; in [5], 9.7 nM; in assay [6] it was 8 nM; in assay [7], 16.2 nM; in assay [8] it was 16.2 nM. Moreover, the inhibition entry in assay [4] was “Dose-dependent effect”. The same molecule showed a Rm in assay [3] of 0.2.

For the molecule `CC(C)[C@H]1C(=O)OC[C@@H](NC(=O)c2cnc3ccccc3n2)C(=O)N[C@@H](C)C(=O)N(C)[C@H]2CCCC[C@@H](C(=O)N1C)N(C)C(=O)[C@H](C)NC(=O)[C@H](NC(=O)c1cnc3ccccc3n1)COC(=O)[C@H](C(C)C)N(C)C2=O`, the IC50 in assay [1] was found to be 6.3 nM; in assay [2] it was 123 nM; in assay [5], 23.5 nM; in assay [6], 25.3 nM; in assay [7], 71.9 nM; in assay [8], 57.4 nM. In addition, the Rm in [3] was 0.32.

With `CC(C)[C@H]1C(=O)OC[C@@H](NC(=O)c2cnc3ccccc3n2)C(=O)N[C@@H](C)C(=O)N(C)[C@H]2C/C=C\C[C@@H](C(=O)N1C)N(C)C(=O)[C@H](C)NC(=O)[C@H](NC(=O)c1cnc3ccccc3n1)COC(=O)[C@H](C(C)C)N(C)C2=O`, the IC50 in assay [1] is 1 nM; in [2] it was 13.4 nM; in assay [5] it was 2.9 nM; in assay [6], 3.2 nM; in assay [7], 5.3 nM; in assay [8] it was 6.2 nM. In [4], the inhibition entry was “Dose-dependent effect”. For the same molecule, the Rm in [3] is 0.25. The Tm in assay [9] turned out to be 52.5 °C; in assay [10], 81.3 °C.

With `CC[C@H](C)[C@H]1C(=O)OC[C@@H](NC(=O)c2cnc3ccccc3n2)C(=O)N[C@@H](C)C(=O)N(C)[C@H]2CSSC[C@@H](C(=O)N1C)N(C)C(=O)[C@H](C)NC(=O)[C@H](NC(=O)c1cnc3ccccc3n1)COC(=O)[C@H](C(C)C)N(C)C2=O`, the IC50 in assay [1] worked out at 55.5 nM; in assay [2] it was 4100 nM. Further, the Rm in assay [3] was determined as 0.39.

For `CC(C)[C@H]1C(=O)OC[C@@H](NC(=O)c2cnc3ccccc3n2)C(=O)N[C@@H](C)C(=O)N(C)[C@H]2CSSC[C@@H](C(=O)N1C)N(C)C(=O)[C@H](C)NC(=O)[C@H](NC(=O)c1cnc3ccccc3n1)COC(=O)[C@@H](C(C)C)N(C)C2=O`, the IC50 in [1] came to 2000 nM; in [2] it was 24300 nM. The molecule further came in with a Rm in assay [3] of 0.24.

For `CC(C)[C@H]1C(=O)OC[C@@H](NC(=O)c2nc3ccccc3cc2O)C(=O)N[C@@H](C)C(=O)N(C)[C@H]2C/C=C\C[C@@H](C(=O)N1C)N(C)C(=O)[C@H](C)NC(=O)[C@H](NC(=O)c1nc3ccccc3cc1O)COC(=O)[C@H](C(C)C)N(C)C2=O`, the IC50 in assay [1] amounted to 0.09 nM; in [5], 0.22 nM. Also, the inhibition result in [4] was “Dose-dependent effect”. The Rm in assay [3] was found to be 0.52. Moreover, the melting temperature (Tm) in assay [9] was 54.3 °C.

Regarding `CC(=O)SC[C@H]1C(=O)N(C)[C@@H](C(C)C)C(=O)OC[C@@H](NC(=O)c2cnc3ccccc3n2)C(=O)N[C@@H](C)C(=O)N(C)[C@@H](CSC(C)=O)C(=O)N(C)[C@@H](C(C)C)C(=O)OC[C@@H](NC(=O)c2cnc3ccccc3n2)C(=O)N[C@@H](C)C(=O)N1C`, the results for the IC50 in assay [1] and in assay [2] were 235 nM and 8700 nM, respectively. In addition, the Rm in assay [3] was found to be 0.23.

As to `CSC[C@H]1C(=O)N(C)[C@@H](C(C)C)C(=O)OC[C@@H](NC(=O)c2cnc3ccccc3n2)C(=O)N[C@@H](C)C(=O)N(C)[C@@H](CSC)C(=O)N(C)[C@@H](C(C)C)C(=O)OC[C@@H](NC(=O)c2cnc3ccccc3n2)C(=O)N[C@@H](C)C(=O)N1C`, the values for the IC50 in [1] and in assay [2] were 222 nM and 4300 nM, respectively. Moreover, in [3], the Rm came out at 0.34.

Take `CC(C)[C@H]1C(=O)OC[C@@H](NC(=O)c2cnc3ccccc3n2)C(=O)N[C@@H](C)C(=O)N(C)[C@@H](CS)C(=O)N(C)[C@@H](C(C)C)C(=O)OC[C@@H](NC(=O)c2cnc3ccccc3n2)C(=O)N[C@@H](C)C(=O)N(C)[C@@H](CS)C(=O)N1C`: the half-maximal inhibitory concentration (IC50) worked out at 32.3 nM in [1] and 2700 nM in [2]. In assay [3], this molecule yielded a Rm of 0.28.

`CC(C)[C@@H]1C(=O)OC[C@@H](NC(=O)c2cnc3ccccc3n2)C(=O)N[C@@H](C)C(=O)N(C)[C@H]2CSSC[C@@H](C(=O)N1C)N(C)C(=O)[C@H](C)NC(=O)[C@H](NC(=O)c1cnc3ccccc3n1)COC(=O)[C@@H](C(C)C)N(C)C2=O`: the IC50 was 590 nM in assay [1] and 6100 nM in [2]. Besides, the Rm in assay [3] stood at 0.25.

Turning to `CC(C)[C@@H]1C(=O)OC[C@H](NC(=O)c2cnc3ccccc3n2)C(=O)N[C@H](C)C(=O)N(C)[C@@H]2CSSC[C@H](C(=O)N1C)N(C)C(=O)[C@@H](C)NC(=O)[C@@H](NC(=O)c1cnc3ccccc3n1)COC(=O)[C@@H](C(C)C)N(C)C2=O`, the IC50 in assay [1] and in assay [2] was more than 100000 nM each time. Moreover, the inhibition result in assay [4] and in assay [11] was “inactive” throughout. Besides, the Rm in [3] was determined as 0.15.

For the molecule `CC[C@H](C)[C@H]1C(=O)OC[C@@H](NC(=O)c2cnc3ccccc3n2)C(=O)N[C@@H](C)C(=O)N(C)[C@H]2CSSC[C@@H](C(=O)N1C)N(C)C(=O)[C@H](C)NC(=O)[C@H](NC(=O)c1cnc3ccccc3n1)COC(=O)[C@H]([C@@H](C)CC)N(C)C2=O`, the concentration for half-maximal inhibition (IC50) stood at 60 nM in assay [1] and 4000 nM in assay [2]. The molecule also returned a Rm in [3] of 0.45.

For `CC(C)[C@H]1C(=O)OC[C@@H](NC(=O)CNC(=O)c2cnc3ccccc3n2)C(=O)N[C@@H](C)C(=O)N(C)[C@H]2CSSC[C@@H](C(=O)N1C)N(C)C(=O)[C@H](C)NC(=O)[C@H](NC(=O)CNC(=O)c1cnc3ccccc3n1)COC(=O)[C@H](C(C)C)N(C)C2=O`, the half-inhibitory concentration (IC50) in [1] was more than 100000 nM; in assay [2] it was 13600 nM. Also, the Rm in [3] is -0.05.
